Results as given in PubChem BioAssay AID624109 (Broad Institute, 2012).
Results filed as inconclusive are left out. Active and inactive are the calls of the source.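 How the source made its calls: active means curve reaches the -35% threshold at a concentration no more than twice the top valid dose, in duplicate at both wavelengths; inconclusive means no clear call, values can overlap the other calls; inactive means the rest, including effects opposite to the expected decrease.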

experiment: P. aeruginosa growth delay under iron chelation, dose response, absorbance 405 nm, dry powder, set 6 (AID 624109); conditions: P. aeruginosa growth with EDDHA, active compounds read low; at 0.056 µM unless noted
Summary of the method: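 System: Pseudomonas aeruginosa ATCC 15692 whole bacterial cells | Input: Bacterial inoculum at final OD600 of 0.0000005 | Medium: Succinate M9 medium at pH 7.0 with iron chelator EDDHA | Also added: 2 µM EDDHA final | Incubation: 24-30 h growth at 37 °C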

Max activity, inactive:
COCCNC(C#N)c1ccc(Cl)cc1 (centres undefined) -29.7% [at 4.6 µM]
CCCCC(C#N)c1ccc(Cl)cn1 (centres undefined) -57.2%
COCCC(C#N)c1ccc(F)cc1 (centres undefined) -46.3% [at 0.5 µM]
N#CC(c1ccc(Cl)cc1)c1ccccn1 (centres undefined) -55.2%
COCCC(C#N)c1ccc(Cl)cc1 (centres undefined) -41.4%
CCCCC(C#N)c1ccc(F)cn1 (centres undefined) -30.6% [at 0.5 µM]
N#CC(c1ccc(F)cc1)c1cccc(Cl)n1 (centres undefined) -43.2% [at 0.16 µM]
CCCCC(C#N)c1ccc(Cl)cc1 (centres undefined) -39.1% [at 0.16 µM]
CCCCC(C#N)c1ccccn1 (centres undefined) 1.07% [at 120 µM]
N#CC1c2ccc(Cl)cc2CCc2cccnc21 (centres undefined) -36.3% [at 4.6 µM]
CCCCC(C#N)c1ccc(F)cc1 (centres undefined) -50.3% [at 1.5 µM]
CN(C)CCCC(C#N)c1ccc(Cl)cc1 (centres undefined) -33.4%
Clc1ccc(C(c2cccc(Cl)n2)c2nn[nH]n2)cc1 (centres undefined) 10.4% [at 13.5 µM]
N#Cc1cccc(C(C#N)c2ccc(F)cc2)n1 (centres undefined) 19% [at 0.0195 µM]
